Experimental data reported in ChEMBL document CHEMBL1133638, “Synthesis and biological activity of a novel 11a-homo (cyclohexyl) prostaglandin” (J Med Chem, 2000).

How the values were obtained:
[1] = Evaluated for its concentration at which 50% of maximal stimulation of phosphoinositide turnover was observed; type: functional, Mus musculus
How it was run: (§1)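 Swiss 3T3 mouse fibroblasts with FP receptors, confluent, labelled 24-30 h at 37 °C with 1.0-1.5 μCi [3H]-myo-inositol in DMEM. Rinsed into DMEM/F-12 with 10 mM LiCl, then agonist or solvent for 60 min at 37 °C, triplicate. Stopped with ice-cold 0.1 M formic acid. Total [3H]IPs isolated on anion-exchange resin and counted.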

[2] = species on record: Mus musculus; assay: Evaluated for percent maximum response relative to cloprostenol (n=11); type: functional; how it was run: as §1
[3] = species on record: Mus musculus; assay: Evaluated for percent maximum response relative to cloprostenol (n=2); type: functional; how it was run: as §1
[4] = species on record: Mus musculus; assay: Evaluated for percent maximum response relative to cloprostenol (n = 105); type: functional; how it was run: as §1

Row | EC50 [1] | SMILES | Max response [2] | Max response [3] | Max response [4]
1 | 23 nM | CCCCC[C@H](O)/C=C/[C@@H]1[C@@H](C/C=C\CCCC(=O)O)[C@@H](O)C[C@H]1O [DINOPROST] | 91% |  | 
2 | 319 nM | O=C(O)CCC/C=C\C[C@@H]1[C@@H](/C=C/[C@@H](O)COc2cccc(Cl)c2)[C@H](O)CC[C@@H]1O |  | 72% | 
3 | 1 nM | O=C(O)CCC/C=C\CC1C(O)CC(O)C1/C=C/C(O)COc1cccc(Cl)c1 (stereo not drawn) [CLOPROSTENOL] |  |  | 100%
4 | 2750 nM | O=C(O)CCC/C=C\C[C@@H]1[C@@H](/C=C/[C@H](O)COc2cccc(Cl)c2)[C@H](O)CC[C@@H]1O |  | 50% | 
